Reference: ChEMBL document CHEMBL3739298, “(9βH)-Pimaranes and Derivatives from the Tuber of Icacina trichantha” (J Nat Prod, 2015)

Assays:
Assay type in all cases: functional, cell-based; call rule not given here
MDA-MB-435 = experiment: Cytotoxicity against human MDA-MB-435 cells after 72 hrs by cell proliferation assay
In short: (§1)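 Cells from ATCC grown at 37 °C, 5% CO2 in RPMI 1640 with 10% FBS, penicillin 100 units/mL, streptomycin 100 μg/mL. Log-phase cells trypsinized, washed twice, seeded at 5000/well, left overnight. DMSO-dissolved samples tested at 20, 4, 0.8, 0.16, 0.032 μM (final DMSO 0.5%) for 72 h at 37 °C. Viable cells read by MTS-type absorbance assay; IC50 relative to DMSO control.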

MDA-MB-231 = experiment: Cytotoxicity against human MDA-MB-231 cells after 72 hrs by cell proliferation assay; in short: as §1
[1] = Cytotoxicity against human OVCAR3 cells after 72 hrs by cell proliferation assay; details: ovcar-3; in short: as §1

Row | Compound | IC50 (MDA-MB-435; mda-mb-435) | IC50 (MDA-MB-231) | IC50 [1] | IC50 (MDA-MB-435; Homo sapiens, MDA-MB-435, 72 h, read-out: IC50) [µM]
1 | C[C@]12C(=O)OC[C@@]3(CC[C@@H]1O)[C@@H]1CC(=O)c4ccoc4[C@@H]1C[C@@H](O)[C@H]32 | Not Active | Not Active | Not Active | –
2 | C[C@@]12C(=O)CC[C@]3(C)[C@@H]4CC[C@@]5(C)[C@@H](O)CO[C@H]5C4=C[C@@H](OC1=O)[C@@H]23 | Not Active | Not Active | Not Active | –
3 | COc1cc2c(c3occc13)[C@@H](O)[C@H]1OC(=O)[C@]3(C)[C@H]1[C@]21CCC3(O)OC1 | Not Active | Not Active | Not Active | –
4 | CO[C@@]12OC[C@@H](O)[C@]1(C)CC[C@@H]1C2=C[C@H]2OC(=O)[C@]3(C)[C@H]2[C@]12CCC3(O)OC2 | – | Not Active | Not Active | 7.04
5 | C[C@]12C(=O)O[C@@H]3Cc4c(cc(O)c5ccoc45)[C@@]4(CCC1(O)OC4)[C@@H]32 | Not Active | Not Active | Not Active | –
